High-throughput results from PubChem BioAssay.
Only a selection was taken, and hits are over-represented in it overall.
Avidin bead fluor = avidin bead compound fluorescence profile; Avidin beads, compound fluorescence 488/530 nm, flow cytometry; stronger effect = higher value; fluorescence (KMESF) at 10 µM; hit rate 0.38% among 220,000; in the data active = fluorescence above about 47
ABCG2 inh = blocks JC-1 efflux by human ABCG2 transporter. Q9UNQ0. IgMXP3 cells, flow cytometry. inhibition, % at 6.6 µM. hit rate 0.1% among 190,000;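 active = inhibition above 80%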;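 also: 0% = DMSO and 100% = nicardipine control wells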
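Times: 10 min at 25 °C | Test system: Two drug-resistant human cell lines, ABCG2 and ABCB1 | Quantity: 3 million cells/mL final, two lines in 1:1 ratio | Signal: Flow cytometry, 530 nm JC-1 signal | Dosing: Compound at 6.6 µM | Controls: Nicardipine and DMSO wells | Reagent: JC-1 as fluorescent efflux pump substrate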
GSH bead fluor = compound fluoresces at 488/530 nm on GSH beads; AID 1776; hit rate 0.25% among 190,000; fluorescence (KMESF) at 10 µM; GSH beads flow cytometry, compound fluorescence 488/530 nm; stronger effect = higher value; in the data active = fluorescence above about 89;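 also: glutathione beads carrying GST-tagged Bcl family fusion proteins plus one bare bead set; values are compound well signal with DMSO vehicle wells as background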
Lmaj promast = inhibitors of Leishmania major promastigote growth. Leishmania major promastigotes, resazurin fluorescence viability. inhibition, % at 10 µM. hit rate 9% among 200,000. AID 1063;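 also: promastigotes grown with compound for 44 hours at 28 °C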
PKD1 kinase inh = inhibitors of human PKD1 kinase | Q15139 | PKD1 kinase fluorescence polarization assay | inhibition, % (no concentration beside the values) | hit rate 0.056% among 200,000
ABCB1 block = inhibitors of human ABCB1 transporter, ABCG2 counter-screen. P08183. CCRF-Adr cells, JC-1 efflux, flow cytometry. inhibition, % at 6.6 µM. hit rate 0.067% among 190,000; in the data active = inhibition above about 40%;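 also: 0% = vehicle and 100% = reference inhibitor; higher value means more JC-1 retained so stronger ABCB1 efflux block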
Numbers without * were called inactive; / = no result shown. Rule as the data show it, unless noted: active = inhibition above about 50%; inactive = the rest.

SMILES	Avidin bead fluor	ABCG2 inh	GSH bead fluor	Lmaj promast	PKD1 kinase inh	ABCB1 block
COc1ccc(N2C(=O)C(Cl)=C(Nc3ccccc3O)C2=O)cc1	4	-1.8	7	98.5*	-3.5	-0.3
CSC(=CC(=O)c1ccccc1)SC	18	-0.2	16	85.3*	20.4	0.0
CC/C(=N\NC(=O)c1ccc2c(c1)OCO2)C12CC3CC(CC(C3)C1)C2	8	0.6	15	98.8*	-0.7	0.2
Cc1cc(C)c(S(=O)(=O)/N=C2/C=C(Sc3ncn[nH]3)C(=O)c3ccccc32)cc1C	5	-4.5	22	99.7*	-11.9	-0.3
CN1CCN(Cc2nc(Cc3ccccc3)no2)CC1c1ccccc1 (centres undefined)	7	2.7	17	-1.6	-3.8	0.5
COc1ccc(CCNC(=O)Nc2ccc([N+](=O)[O-])cc2)cc1OC	9	3.0	17	11.3	1.4	0.2
Oc1ccc(N=Cc2ccc(-c3cccs3)s2)cc1	47*	1.0	10	-0.4	-1.1	0.1
CCCCNS(=O)(=O)c1ccc(NC(=O)C(Sc2ccccc2)c2ccccc2)cc1 (centres undefined)	8	-0.6	6	78.6*	2.9	-0.6
CC(C(=O)N(C)Cc1ccccc1)N1CCN(C/C=C/c2ccccc2)CC1 (centres undefined)	4	/	/	/	/	/
O=C(NC(N1CCOCC1)C(Cl)(Cl)Cl)c1cc([N+](=O)[O-])cc([N+](=O)[O-])c1 (centres undefined)	15	5.4	9	91.0*	6.0	0.3
CC(C)N1C/C(=C/c2ccsc2)C(=O)/C(=C/c2ccsc2)C1	10	3.7	9	100.5*	3.2	1.0
CN(C)S(=O)(=O)c1ccc(C(=O)NNc2nc(-c3ccccc3)c3cc(Br)ccc3n2)cc1	5	-11.1	5	71.5*	-0.7	-3.5
O=C(CCCSc1ccccc1)Nc1nc(-c2ccco2)c(-c2ccco2)s1	16	-8.2	4	74.9*	-4.9	-1.1
COc1ccc2cc3cc(C(=O)NCCCN4CCOCC4)oc3nc2c1	8	8.8	15	97.5*	-3.0	1.0
Clc1ccc(OCCCn2ccnc2)c(Br)c1	5	1.8	16	94.8*	7.7	0.4
Cn1ncc2c(N3CCN(c4ccc(Cl)c(Cl)c4)CC3)ncnc21	10	18.0	18	18.4	-1.6	1.0
O=C(NN1C(=O)c2ccccc2NC1c1ccc([N+](=O)[O-])o1)c1ccc([N+](=O)[O-])cc1 (centres undefined)	10	3.6	18	94.6*	-1.4	0.2
COc1cc2c3c(c1)C1(C(=O)N3C(C)(C)C=C2C)C(C#N)=C(N)Oc2cc(O)ccc21 (centres undefined)	9	4.7	37	67.3*	-1.1	0.2
O=C(CSc1nnc(-c2ccco2)o1)NC(=O)C1COc2ccccc2O1 (centres undefined)	3	2.1	245*	-4.9	-6.5	0.4
CCOC(=O)c1c(C)sc2c1N(C(=O)CCl)c1cc(Cl)ccc1S2	9	5.8	11	100.6*	-9.6	2.2
CCn1cc(/C=N/NC(=O)c2ccc3c(c2)OCO3)cn1	1	1.9	7	-5.9	1.0	0.0
Cc1ccc(N(Cc2ccc(C(=O)NCC3CCCO3)cc2)S(C)(=O)=O)cc1C (centres undefined)	8	3.9	16	-3.2	0.3	1.2
Cc1cc(NCCCN2CCOCC2)n2ncc(-c3ccc(Cl)cc3)c2n1	37	5.3	22	99.0*	2.3	1.0
O=C(O)c1cn(-c2ccccc2)nc1-c1ccc(Cl)cc1	/	/	/	-3.3	-6.7	/
CN1C(=O)C(CC(=O)Nc2ccc(F)cc2)N(Cc2ccco2)C1=S (centres undefined)	9	-1.1	16	4.9	-0.5	-0.2
SMILES	Avidin bead fluor	ABCG2 inh	GSH bead fluor	Lmaj promast	PKD1 kinase inh	ABCB1 block
COc1ccc(N2CC(C(=O)Nc3cc(C)ccn3)CC2=O)cc1 (centres undefined)	7	/	/	/	/	/
COCCNC(=S)N/N=C1\CC(C)CC(C)(C)C1 (centres undefined)	22	1.0	8	1.7	0.2	0.1
O=C(Nc1ccccc1)NC1CCN(Cc2c(F)cccc2Cl)CC1	6	/	/	/	/	/
CCOC(=O)c1cc(CC)sc1NC(=O)C1CC(=O)NN1Cc1ccccc1 (centres undefined)	21	11.1	15	4.3	-16.7	3.1
CCOc1ccc(CNC(=S)N/N=C/c2ccc(OC)c(OC)c2)cc1	6	14.6	16	-5.8	-13.3	0.4
CCS(=O)(=O)N1CCN(S(=O)(=O)c2ccc(F)cc2)CC1	17	1.9	12	-4.1	5.2	0.4
c1ccc2[nH]c(SN3CCOCC3)nc2c1	11	0.3	26	-1.9	2.0	0.0
O=C(O)c1ccc(-c2nnn(Cc3cccc(C(F)(F)F)c3)n2)cc1	4	/	/	/	/	/
O=C(COc1ccccc1)NC(=S)Nc1cccc(NC(=O)c2ccccc2Cl)c1	11	5.8	11	-7.2	-2.7	0.4
CC(C)SCCCCOc1ccc2ccccc2c1	11	1.7	81	72.0*	-17.4	0.2
O=C(Nc1nc(-c2ccccn2)cs1)C1CCCC1	5	-0.3	9	78.8*	-6.2	-0.6
O=S(=O)(NC1=NCCCCC1)c1ccccc1Cl	5	/	/	/	/	/
O=C(O)/C=C/c1ccc(S(=O)(=O)N2CCN(CCN3C(=O)C4C5C=CC(C5)C4C3=O)CC2)cc1 (centres undefined)	8	/	/	/	/	/
COc1ccc(-c2nc(NC(=O)C3CCN(c4nc5ccccc5o4)CC3)sc2C)cc1	12	39.5	26	78.9*	-2.8	2.3
COc1ccccc1C(=O)NNC(=O)c1cccc(F)c1	6	7.6	9	-1.4	4.2	0.2
CC(C)Oc1cccc(C(=O)NC2=NCCS2)c1	4	1.3	12	0.4	-8.6	0.8
CCCCN=C1NC(=O)C(CC(=O)NCCc2ccc(OC)cc2)S1 (centres undefined)	20	-3.9	10	5.0	8.7	-0.8
COc1ccccc1N(CC(O)CN(c1ccccc1)S(C)(=O)=O)S(=O)(=O)c1ccccc1 (centres undefined)	8	1.4	28	-2.3	-13.0	0.9
COc1cccc(-c2nnc(NC(=O)c3ccc(S(=O)(=O)N4CCOCC4)cc3)o2)c1	14	0.7	62	96.3*	9.1	0.1
COc1ccc(C2=NN(CCC(=O)NCc3ccc4c(c3)OCO4)C(=O)CC2)cc1	15	5.3	19	53.9*	3.7	0.5
COc1ccc(Cn2c(=O)n(Cc3ccco3)c(=N)c3c4c(sc32)COC(C)(C)C4)cc1	125*	8.3	27	16.3	5.6	5.6
COC(=O)C1=CN(Cc2cccs2)C=C(C(=O)OC)C1c1ccc(OC)cc1OC	10	0.3	15	97.9*	-1.9	1.1
NC(=O)/C(=C/c1cccnc1)NC(=O)c1ccccc1	8	/	/	/	/	/
